Sampled rows, rich in hits. Any-hit rate of the full collection: about 3%.
Kir21 inh: inhibitors of mouse Kir2.1 inward-rectifier potassium channel. HEK293-Kir2.1, FluxOR thallium flux fluorescence; stronger effect = lower value. 0.85% of 310,000 active. B-score at 10 µM. AID 1672;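 active means fluorescence ratio B-score at or below minus 3 SD of library scores, with starting-brightness B-score within 2 SD, cut at about -4.2 in these data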;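 further: channel flux triggered by added potassium and thallium sulfate stimulus; B-score of peak minus minimum fluorescence over baseline after thallium stimulus; more negative B-score means stronger Kir2.1 block with less thallium influx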
Target sequence (P35561 whole entry, looked up): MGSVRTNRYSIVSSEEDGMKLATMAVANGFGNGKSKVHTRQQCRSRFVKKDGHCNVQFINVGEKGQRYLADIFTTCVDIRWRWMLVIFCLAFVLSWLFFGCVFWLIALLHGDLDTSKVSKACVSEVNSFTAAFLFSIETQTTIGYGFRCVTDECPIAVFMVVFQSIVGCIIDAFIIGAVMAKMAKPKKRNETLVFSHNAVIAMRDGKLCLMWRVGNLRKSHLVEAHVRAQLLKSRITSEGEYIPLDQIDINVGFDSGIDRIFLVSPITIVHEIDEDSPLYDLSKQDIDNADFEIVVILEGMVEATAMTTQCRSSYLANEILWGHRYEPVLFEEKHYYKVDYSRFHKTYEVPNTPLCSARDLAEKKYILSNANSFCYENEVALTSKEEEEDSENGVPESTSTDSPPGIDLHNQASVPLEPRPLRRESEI
TRPC6 inhibitor: inhibitors of mouse TRPC6 channel | Q61143 | HEK293-TRPC6, membrane potential dye, ACh-evoked depolarization; stronger effect = lower value | B-score at 10 µM | 1.1% of 310,000 active | AID 2553;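 active means B-score under library mean minus 3 SD, initial fluorescence not abnormally high, positive integrated signal ratio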;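 further: B-score derived from integrated fluorescence ratio over the kinetic read; more negative B-score means stronger inhibition of depolarization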
TRPC4 agonist: TRPC4 (mouse) channel activation; AID 2237; B-score at 10 µM; HEK293 TRPC4beta/mu-opioid, Fluo4 calcium fluorescence; stronger effect = higher value; 0.49% of 310,000 active;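 active means B-score above 5 SD of library B-scores, and initial fluorescence ratio not above library mean plus 5 SD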;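 further: positive B-score marks a calcium rise read as TRPC4 activation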
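Assay system: HEK293 cells stably co-expressing mouse TRPC4beta and mu-opioid receptor / Timing: Fluo4 dye loading 45 min at room temperature, 110 s recording / Signal: Fluo4 calcium-sensitive dye fluorescence, kinetic, 1 Hz baseline / Read-out: integrated baseline-normalised fluorescence ratio, converted to per-well B score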
TRPC4 inh: inhibitors of mouse TRPC4 channel | Q9QUQ5 | HEK293 TRPC4beta/mu-opioid, DAMGO-evoked Fluo4 calcium flux; stronger effect = lower value | B-score at 10 µM | 0.39% of 300,000 active | AID 2247;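 active means B-score over 3 SD under the library average, no early fluorescence shift, positive overall ratio signal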
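System: stable TRPC4beta/mu-opioid receptor HEK293 cells; Dosing: single-point compound dosing; Measured by: Fluo4 Ca2+ flux fluorescence; Read-out basis: per-well B score of integrated baseline-normalized Fluo4 ratio.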
TRPC6 activator: activates the mouse TRPC6 cation channel | 0.13% of 310,000 active | B-score at 10 µM | Q61143 | HEK293-TRPC6 membrane potential dye fluorescence; stronger effect = higher value;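 active means B-score of the integrated fluorescence ratio above library mean plus 3 SD, and starting fluorescence ratio within library mean plus 5 SD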;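 further: higher score means more depolarization so channel activation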
TRPC4 PAM: TRPC4 (mouse) allosteric potentiation; 0.42% of 310,000 active; B-score at 10 µM; AID 2227; Q9QUQ5; HEK293 TRPC4beta/mu-opioid, DAMGO EC20, Fluo-4 Ca2+ flux; stronger effect = higher value;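 active means B-score of calcium response area above 5 SD of library B-scores, with initial fluorescence ratio within 5 SD of library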;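 further: B-score of integrated fluorescence ratio over time as area under calcium response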
TRPC4 sel inh 2: second check of whether TRPC6 inhibitors also affect mouse TRPC4; shares compounds with TRPC6 inhibitor; HEK293 TRPC4/MOR, membrane potential dye fluorescence; channel activated by saturating DAMGO dose; inhibition, % at 10 µM; 42% of 920 active; AID 2776;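 active means compounds whose fluorescence signal differed from control wells by over 3 SD, either direction, in both duplicate plates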
TRPC4 spec: tests whether TRPC6 inhibitors also affect mouse TRPC4; 61% of 920 active; activity change, negative = inhibition, % at 10 µM; shares compounds with TRPC6 inhibitor; HEK293 TRPC4/mu-opioid, membrane potential fluorescence;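 active means rise or fall in signal beyond 3 SD of buffer-only wells in both replicate plates, either sign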;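 further: integrated kinetic ratio of fluorescence range over baseline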
HEK293 MPD ctr 2-1: second check of TRPC6 inhibitor effects in parental HEK293 cells; AID 2779; shares compounds with TRPC6 inhibitor; 31% of 920 active; parental HEK293 membrane potential dye fluorescence; maximal acetylcholine challenge after compound addition; signal change vs control, % at 10 µM;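 active means membrane potential signal moving either way by over 3 SD of the maximum-effect control, in both duplicate plates, meaning non-specific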
HEK293 MPD ctr-1: counter-screen for TRPC6 inhibitors: effect in parental HEK293 cells. shares compounds with TRPC6 inhibitor. parental HEK293 membrane potential dye fluorescence. membrane potential signal change, % at 10 µM. 60% of 920 active;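 active means membrane potential signal shifting up or down by more than 3 SD of buffer-only wells, on both duplicate plates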
HEK293 MPD ctr-2: counter-screen for TRPC6 modulators: effect in parental HEK293 cells. shares compounds with TRPC6 inhibitor. membrane potential dye fluorescence. membrane potential signal change, % at 10 µM. 51% of 2,400 active. AID 488924;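 active means membrane potential signal moves up or down beyond 5 SD from buffer-only wells, on both duplicate plates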
HEK293 MPD ctr 2-2: second check of TRPC6 modulator effects in parental HEK293 cells; shares compounds with TRPC6 inhibitor; membrane potential dye fluorescence; after compound, maximal acetylcholine stimulation; inhibition, % at 10 µM; 14% of 2,400 active;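 active means membrane potential signal drops by more than 5 SD from the mean control signal, in both duplicate plates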;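 further: plate controls were acetylcholine ECmax control wells for no effect and buffer only wells for full effect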
TRPC4/MOR mod: tests whether TRPC6 modulators also affect mouse TRPC4; 69% of 2,400 active; shares compounds with TRPC6 inhibitor; HEK293 TRPC4/mu-opioid, membrane potential fluorescence; percent change from control (negative = decrease, positive = increase), % at 10 µM;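 active means membrane potential signal moved up or down beyond 5 SD of buffer control wells, in both duplicate plates, actives on both sides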;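 further: plate controls were assay buffer wells for no effect and DAMGO maximal-effect wells for full effect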
TRPC4 ctr inh 2: second selectivity test of TRPC6 modulators against mouse TRPC4 | shares compounds with TRPC6 inhibitor | HEK293 TRPC4/mu-opioid, membrane potential dye fluorescence; stimulated with maximal-effect DAMGO | inhibition, % at 10 µM | 55% of 2,400 active | AID 488928;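 active means drop in membrane potential signal beyond 5 SD of the control wells in both duplicate plates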;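 further: TRPC4 counter screen for TRPC6 hits run under conditions tuned for TRPC6 not TRPC4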
TRPC6 inh conf: confirmation of mouse TRPC6 inhibitors; shares compounds with TRPC6 inhibitor; HEK293-TRPC6, membrane potential dye, ACh-evoked depolarization; AID 488960; inhibition, % at 10 µM; 43% of 3,300 active;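 active means fluorescence ratio falls more than 5 SD below the full-stimulation control mean, in both duplicate runs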;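 further: integrated fluorescence ratio of peak minus minimum over baseline after agonist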
TRPC6 act conf: mouse TRPC6 activator confirmation | shares compounds with TRPC6 inhibitor | HEK293-TRPC6 membrane potential dye fluorescence, FDSS | activation, % at 10 µM | 11% of 2,800 active | AID 488961;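 active means ratio signal rise beyond 5 SD above unstimulated control wells' mean, seen in both duplicate runs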;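 further: plate controls were buffer EC0 wells for no effect and acetylcholine ECmax response for full effect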
* hit, by the source's call; i = inactive; x = no result shown; + = active, no number.

SMILES	Kir21 inh	TRPC6 inhibitor	TRPC4 agonist	TRPC4 inh	TRPC6 activator	TRPC4 PAM	HEK293 MPD ctr-2	HEK293 MPD ctr 2-2	TRPC4/MOR mod	TRPC4 ctr inh 2	TRPC6 inh conf	TRPC6 act conf	others
CCS(=O)(=O)N1Cc2ccccc2CC1C(=O)Nc1nnc(SCc2ccc(C#N)cc2)s1 (stereo not drawn)	-0.65	i	i	i	22.6*	i	i	i	i	i	i	i
O=C(Nc1nc2ccccc2n1CCN1CCCCC1)c1ccco1	-0.86	-7.89*	i	i	i	i	x	x	x	x	i	i	TRPC4 sel inh 2=48.0%*;TRPC4 spec=-17.8%*;HEK293 MPD ctr 2-1=i;HEK293 MPD ctr-1=-264.5%*
N#CCC(=O)N/N=C/c1ccc(OCC(=O)Nc2ccc(F)cc2)cc1	0.88	i	i	i	i	i	x	x	x	x	x	x
O=C(CSc1nnnn1C1CCCCC1)Nc1ccc2c(c1)OCO2	0.33	-8.67*	i	i	i	i	x	x	x	x	i	i	TRPC4 sel inh 2=i;TRPC4 spec=i;HEK293 MPD ctr 2-1=i;HEK293 MPD ctr-1=i
COCCN(C(=S)Nc1ccc(C)cc1)C(C)c1cccnc1 (stereo not drawn)	0.07	i	i	i	i	i	x	x	x	x	x	x
CC(=O)Nc1ccc(OCc2nnc(-c3ccc(Cl)cc3)o2)cc1	0.15	-6.32*	i	i	i	i	i	i	i	i	i	i
COC(=O)c1cc(NS(=O)(=O)c2ccc(C)c3ccccc23)ccc1N1CCOCC1	-0.26	i	i	i	i	i	x	x	x	x	x	x
COc1ccc2nc(C)c3c(c2c1)OC(C)C3 (stereo not drawn)	-0.03	-7.45*	i	i	i	i	x	x	x	x	i	i	TRPC4 sel inh 2=i;TRPC4 spec=-16.9%*;HEK293 MPD ctr 2-1=18.0%*;HEK293 MPD ctr-1=-236.5%*
CCn1c(=O)n(CC)c2cc(NC(=O)C(C)c3ccccc3)c(Br)cc21 (stereo not drawn)	0.3	i	i	i	i	i	x	x	x	x	x	x
Cc1cc(=O)[nH]c(SCC(=O)N(CCC#N)c2ccccc2)c1C#N	0.02	i	i	i	i	i	x	x	x	x	x	x
O=C(Nc1ccccc1N1CCN(C(=O)c2ccccc2)CC1)c1ccc(Cl)cc1	-0.77	i	i	i	i	i	x	x	x	x	x	x
CC(C)(C)C(=O)Nc1cc(S(=O)(=O)N2CCCCC2)ccc1N1CCCCC1	-0.76	-10.5*	i	i	15.7*	i	179.5%*	i	19.5%*	i	43.0%*	74.5%*
N#Cc1ccc(C(=O)OCC(=O)N2CCCC2)cc1	-0.64	i	i	i	i	i	x	x	x	x	x	x
CCOc1cc2nc(-c3ccc(OC)c(OC)c3)nc(N3CC(C)OC(C)C3)c2cc1OC (stereo not drawn)	0.67	-8.33*	i	i	i	i	x	x	x	x	i	i	TRPC4 sel inh 2=i;TRPC4 spec=-20.3%*;HEK293 MPD ctr 2-1=i;HEK293 MPD ctr-1=i
COc1ccccc1C(C(=O)NC1CCCC1)N(C(=O)c1csnn1)C1CC1 (stereo not drawn)	-0.96	i	i	i	i	i	x	x	x	x	x	x
O=C(CN1CCN(c2ncccn2)CC1)N1CCCC1	1.78	-5.33*	i	i	i	i	i	i	i	i	i	i
COc1ccccc1C(=O)N(CN1CCCC1=O)c1cccc(Cl)c1	-2	i	i	i	i	i	x	x	x	x	x	x
CCOC(=O)c1c(NC(=O)c2cccc([N+](=O)[O-])c2C(=O)O)sc2c1CCCC2	-0.18	i	i	i	36.8*	i	209.5%*	i	37.0%*	i	i	101.5%*
CCN(CC)CCC/C(=N\O)C(O)(c1ccccc1)c1ccccc1	-0.06	-9.44*	i	i	i	i	x	x	x	x	88.1%*	i	TRPC4 sel inh 2=i;TRPC4 spec=0.0%*;HEK293 MPD ctr 2-1=-37.0%*;HEK293 MPD ctr-1=i
O=[N+]([O-])c1cccc(-c2cn3ccccc3n2)c1	0.58	i	i	i	i	i	x	x	x	x	x	x
Cc1ccc(NC(=O)C2CCCN2C(=O)NCc2ccccc2)cc1 (stereo not drawn)	0.18	i	i	i	i	i	x	x	x	x	x	x
O=C(NC(Nc1nc2ccc([N+](=O)[O-])cc2s1)(C(F)(F)F)C(F)(F)F)c1cccnc1	-5.69*	-8.17*	i	i	15.3*	i	388.5%*	93.0%*	92.0%*	59.5%*	77.0%*	88.5%*
CCN(CC)c1ccc(-c2sc(Nc3ccccc3)n[n+]2-c2ccc(F)cc2)cc1	-7.54	i	i	i	18.7*	i	+	i	204.0%*	i	i	225.5%*
c1ccc(-c2nnsc2-c2ccccc2)cc1	-3.34	i	i	i	i	i	x	x	x	x	x	x
